Test results published in ChEMBL document CHEMBL1212766, “Dose escalation study of the safety, tolerability, and pharmacokinetics of nemonoxacin (TG-873870), a novel potent broad-spectrum nonfluorinated quinolone, in healthy volunteers” (Antimicrob Agents Chemother, 2010).

Legend:
Homo sapiens [1] = assay: Toxicity in healthy human assessed as occurrence of contact dermatitis at 250 […], po; assay type: organism-based; design: route oral; conditions: in vivo
In short: (§1)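 Randomized, double-blind, placebo-controlled single ascending oral doses in healthy volunteers (cohorts of 6 active, 2 placebo; 25–1,500 mg). After a 10-h fast, dose given with 240 ml water; fasting continued 4 h. Subjects were confined to 96 h postdose. AEs were recorded throughout dosing and at follow-up, reported as number and percentage of subjects with events per treatment.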

Homo sapiens [2] = assay: Toxicity in healthy human assessed as occurrence of contact dermatitis at 125 […], po; assay type: organism-based; design: route oral; conditions: in vivo; in short: as §1
Homo sapiens [3] = assay: Toxicity in healthy human assessed as occurrence of contact dermatitis at 50 […], po; assay type: organism-based; design: route oral; conditions: in vivo; in short: as §1
Homo sapiens [4] = assay: Toxicity in healthy human assessed as occurrence of contact dermatitis at 1000 […], po; assay type: organism-based; design: route oral; conditions: in vivo
In short: (§2)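 Double-blind, placebo-controlled single ascending oral dose; two placebo and six active subjects per cohort. Adverse events were recorded throughout the dosing period and at follow-up, with confinement to 96 h after dosing. Results are reported as number and percentage of subjects with the event (n/N × 100).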

Homo sapiens [5] = assay: Toxicity in healthy human assessed as occurrence of pruritus at 125 […], po; assay type: organism-based; design: route oral; conditions: in vivo
Homo sapiens [6] = assay: Toxicity in healthy human assessed as occurrence of pruritus at 250 […], po; assay type: organism-based; design: route oral; conditions: in vivo
Homo sapiens [7] = assay: Toxicity in healthy human assessed as occurrence of pruritus at 500 […], po; assay type: organism-based; design: route oral; conditions: in vivo
Homo sapiens [8] = assay: Toxicity in healthy human assessed as occurrence of pruritus at 1000 […], po; assay type: organism-based; design: route oral; conditions: in vivo
Homo sapiens [9] = assay: Toxicity in healthy human assessed as occurrence of headache at 25 […], po; assay type: organism-based; design: route oral; conditions: in vivo
Homo sapiens [10] = assay: Toxicity in healthy human assessed as occurrence of headache at 250 […], po; assay type: organism-based; design: route oral; conditions: in vivo
Homo sapiens [11] = assay: Toxicity in healthy human assessed as occurrence of oral hypoesthesia at 25 […], po; assay type: organism-based; design: route oral; conditions: in vivo
Homo sapiens [12] = assay: Toxicity in healthy human assessed as occurrence of oral hypoesthesia at 250 […], po; assay type: organism-based; design: route oral; conditions: in vivo
Homo sapiens [13] = assay: Toxicity in healthy human assessed as occurrence of abdominal pain at 50 […], po; assay type: organism-based, Abdomen; design: route oral; conditions: in vivo; in short: as §2
Homo sapiens [14] = assay: Toxicity in healthy human assessed as occurrence of abdominal pain at 500 […], po; assay type: organism-based, Abdomen; design: route oral; conditions: in vivo; in short: as §2
Homo sapiens [15] = assay: Toxicity in healthy human assessed as occurrence of pustular rashes at 1000 […], po; assay type: organism-based; design: route oral; conditions: in vivo
Homo sapiens [16] = assay: Toxicity in healthy human assessed as occurrence of nausea at 250 […], po; assay type: organism-based; design: route oral; conditions: in vivo
Homo sapiens [17] = assay: Toxicity in healthy human assessed as occurrence of nausea at 500 […], po; assay type: organism-based; design: route oral; conditions: in vivo
Homo sapiens [18] = assay: Toxicity in healthy human assessed as occurrence of nausea at 1500 […], po; assay type: organism-based; design: route oral; conditions: in vivo
Homo sapiens [19] = assay: Toxicity in healthy human assessed as occurrence of ear pain at 25 […], po; assay type: organism-based; design: route oral; conditions: in vivo
Homo sapiens [20] = assay: AUC (0 to infinity) in healthy human at 250 […], po administered as single dose; assay type: ADME, organism-based, Plasma; design: time infinity, route oral; conditions: in vivo
Homo sapiens [21] = assay: AUC (0 to infinity) in healthy human at 500 […], po administered as single dose; assay type: ADME, organism-based, Plasma; design: time infinity, route oral; conditions: in vivo
[22] = Tmax in healthy human at 1500 […], po administered as single dose; assay type: ADME, organism-based; design: route oral; conditions: in vivo
In short: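 Tmax was read by visual inspection of individual plasma concentration–time profiles. Plasma was sampled at 0.5-h steps early on and then out to 96 h, and assayed by LC-MS/MS. Subjects were fasted healthy volunteers, six per cohort, given one oral dose with 240 ml water. Values are means (SD).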

Homo sapiens [23] = assay: Clearance in healthy human at 50 […], po administered as single dose; assay type: ADME, organism-based; design: route oral; conditions: in vivo
In short: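 Randomized, double-blind, placebo-controlled single ascending oral dose in fasted healthy subjects (six on drug per cohort, with 240 ml water). Plasma sampled predose through 96 h and assayed by validated LC-MS/MS over 5–5,000 ng/ml. Oral clearance (CL_o) came from noncompartmental analysis, with AUC_0-∞ from linear trapezoids plus C_last/λz. Values are means (SD).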

[24] = Clearance in healthy human assessed as recovery of unchanged drug in urine at 125 […], po administered as single dose; assay type: ADME, organism-based; design: route oral; conditions: read-out: Recovered in urine
In short: (§3)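 Healthy volunteers, six on drug per cohort, fasted 10 h and given one oral dose with 240 ml water, then fasted 4 h more. Urine was pooled over intervals from 0-2 to 72-96 h and stored at about −70°C. Drug was measured by solid-phase extraction and LC-MS/MS (LLOQ 200 ng/ml), giving the percent of dose recovered unchanged. Values are means (SD).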

[25] = Clearance in healthy human assessed as recovery of unchanged drug in urine at 250 […], po administered as single dose; assay type: ADME, organism-based; design: route oral; conditions: read-out: Recovered in urine; in short: as §3
[26] = Clearance in healthy human assessed as recovery of unchanged drug in urine at 1500 […], po administered as single dose; assay type: ADME, organism-based; design: route oral; conditions: read-out: Recovered in urine; in short: as §3
Streptococcus pneumoniae [27] = assay: Ratio of fAUC to MIC90 for Streptococcus pneumoniae; assay type: functional
In short: (§4)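 Fasted healthy adults got a single oral 500 mg dose with 240 ml water. Plasma was sampled predose to 96 h and assayed by LC-MS/MS (5–5,000 ng/ml). Cmax was read from individual profiles, and AUC0-∞ came from linear trapezoid plus extrapolation. Free fraction was measured by ultrafiltration (30,000 MWCO) of 0.5 and 6 h plasma. Free exposure was divided by the isolate MIC90.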

Streptococcus pneumoniae [28] = assay: Ratio of fAUC to MIC90 for penicillin-intermediate Streptococcus pneumoniae; assay type: functional; in short: as §4
Streptococcus pneumoniae [29] = assay: Ratio of fAUC to MIC90 for penicillin-resistant Streptococcus pneumoniae; assay type: functional; in short: as §4
Streptococcus pneumoniae [30] = assay: Ratio of fCmax to MIC90 for Streptococcus pneumoniae; assay type: functional; in short: as §4
Streptococcus pneumoniae [31] = assay: Ratio of fCmax to MIC90 for penicillin-sensitive Streptococcus pneumoniae; assay type: functional; in short: as §4
Streptococcus pneumoniae [32] = assay: Ratio of fCmax to MIC90 for penicillin-intermediate Streptococcus pneumoniae; assay type: functional; in short: as §4
Staphylococcus aureus [33] = assay: Ratio of fCmax to MIC90 for methicillin-sensitive Staphylococcus aureus; assay type: functional; in short: as §4
Staphylococcus aureus [34] = assay: Ratio of fCmax to MIC90 for methicillin-resistant Staphylococcus aureus; assay type: functional; in short: as §4
[35] = Tmax in healthy human at 25 mg, po administered as single dose; conditions: in vivo
[36] = Cmax in healthy human at 500 mg, po administered as single dose; conditions: in vivo
[37] = Renal clearance in healthy human at 25 mg, po administered as single dose; conditions: in vivo, read-out: CL_renal (converted)
Homo sapiens [38] = assay: AUC (0 to infinity) in healthy human at 1500 mg, po administered as single dose; conditions: in vivo
Homo sapiens [39] = assay: Terminal volume of distribution in healthy human at 125 mg, po administered as single dose; conditions: in vivo
Homo sapiens [40] = assay: Terminal volume of distribution in healthy human at 500 mg, po administered as single dose; conditions: in vivo
[41] = Terminal phase elimination half-life in healthy human at 1000 mg, po administered single dose; conditions: in vivo

SMILES: COc1c(N2C[C@@H](C)C[C@H](N)C2)ccc2c(=O)c(C(=O)O)cn(C3CC3)c12 [NEMONOXACIN]
- Activity (Homo sapiens [1]): 0%
- Activity (Homo sapiens [2]): 33%
- Activity (Homo sapiens [3]): 0%
- Activity (Homo sapiens [4]): 0%
- Activity (Homo sapiens [5]): 0%
- Activity (Homo sapiens [6]): 0%
- Activity (Homo sapiens [7]): 0%
- Activity (Homo sapiens [8]): 17%
- Activity (Homo sapiens [9]): 0%
- Activity (Homo sapiens [10]): 0%
- Activity (Homo sapiens [11]): 0%
- Activity (Homo sapiens [12]): 0%
- Activity (Homo sapiens [13]): 0%
- Activity (Homo sapiens [14]): 0%
- Activity (Homo sapiens [15]): 0%
- Activity (Homo sapiens [16]): 0%
- Activity (Homo sapiens [17]): 0%
- Activity (Homo sapiens [18]): 17%
- Activity (Homo sapiens [19]): 0%
- AUC (Homo sapiens [20]): 15450 ng·h/mL
- AUC (Homo sapiens [21]): 32360 ng·h/mL
- Tmax [22]: 2.67 h
- CL (Homo sapiens [23]): 3.83 mL/min/kg
- dose excreted [24]: 38.3%
- dose excreted [25]: 44.9%
- dose excreted [26]: 37.6%
- Ratio (Streptococcus pneumoniae [27]): 1812
- Ratio (Streptococcus pneumoniae [28]): 1812
- Ratio (Streptococcus pneumoniae [29]): 906
- Ratio (Streptococcus pneumoniae [30]): 191
- Ratio (Streptococcus pneumoniae [31]): 191
- Ratio (Streptococcus pneumoniae [32]): 191
- Ratio (Staphylococcus aureus [33]): 24
- Ratio (Staphylococcus aureus [34]): 48
- Tmax [35]: 0.92 h
- Cmax [36]: 3410 ng/mL
- CL renal [37]: 3 mL/min/kg
- AUC (Homo sapiens [38]): 117840 ng·h/mL
- Vbeta (Homo sapiens [39]): 3.38 L/kg
- Vbeta (Homo sapiens [40]): 4.25 L/kg
- half-life [41]: 16.4 h
